Experimental data reported in ChEMBL document CHEMBL3351342, “Synthesis and biological evaluation of phenoxyacetic acid derivatives as novel free fatty acid receptor 1 agonists” (Bioorg Med Chem, 2015).
Active and inactive are the calls of the source. The calls are words filed in the database; no cut-off is given here.

Legend:
[1] = target: T1, Free fatty acid receptor 1 (Homo sapiens, UniProt O14842); experiment: Agonist activity at human FFA1 expressed in CHO cells assessed as ratio of increase in intracellular Ca2+ concentration in compound treated cells at 100 nM to vehicle-treated cells by Fluo-4 AM based fluorescence assay; format: functional, cell-based
Method in brief: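 Same Fluo-4 Ca2+ flux format in CHO cells stably expressing human FFA1. Single screening concentration of 100 nM. Activity expressed as A/B, the Ca2+ increase in compound-treated wells divided by that in vehicle-treated wells. Three independent experiments.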

[2] = target: T1, Free fatty acid receptor 1; experiment: Agonist activity at human FFA1 expressed in CHO cells assessed as increase in intracellular Ca2+ concentration by Fluo-4 AM based fluorescence assay; format: functional, cell-based
Method in brief: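 CHO cells stably expressing human FFA1 (NM_005303), 30,000 cells/well, cultured overnight at 37 °C in 5% CO2. Loaded with 2.5 µg/mL Fluo-4 AM and 2.5 mmol/L probenecid in HBSS for 90 min at 37 °C, washed, then held 10 min in HBSS with probenecid. Ca2+ rise after adding compound at various concentrations read by fluorimetry. EC50 from curve fitting, mean of three determinations.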

[3] = test system: Mus musculus; experiment: Hypoglycemic effect in ICR mouse assessed as improvement in glucose intolerance at 20 mg/kg, po dosed 30 mins before oral glucose challenge by oral glucose tolerance test; format: functional, organism-based; set-up: dose 20 mg/kg
Method in brief: (§1)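 Male ICR mice, 10 weeks old, fasted 12 h and randomized (n = 6). Single oral dose of 20 mg/kg as a suspension in 0.5% methylcellulose (1.0 mL/kg), given 30 min before an oral glucose load of 2 g/kg (20% solution). Blood glucose read by test strip at −30, 0, 15, 30, 60 and 120 min. AUC0–120 min calculated; mean ± SEM.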

[4] = Tmax in Sprague-Dawley rat at 1 mg/kg, po; format: ADME, organism-based; set-up: dose 1 mg/kg, route oral; conditions: in vivo
Method in brief: (§2)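 Fasted male SD rats (n = 3). Dosed 1 mg/kg iv (0.5 mg/mL, 2 mL/kg) or 1 mg/kg po (1 mg/mL, 1 mL/kg), both in 0.5% methylcellulose. Tail-vein blood in EDTA sampled from 5 min to 36 h. Plasma proteins precipitated with acetonitrile containing internal standard, then analysed by LC-MS/MS. Parameters derived from mean concentrations at each time point.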

[5] = test system: Mus musculus; experiment: Antihyperglycemic effect in type 2 diabetic C57BL/6 mouse assessed as reduction in blood glucose level at 60 mg/kg, po administered as single dose; format: functional, organism-based; set-up: dose 60 mg/kg
Method in brief: (§3)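 Type 2 diabetes model: male C57BL/6 mice on high-fat diet (45% fat) for 4 weeks, STZ 80 mg/kg ip, then high-fat diet for another 4 weeks. Fasting glucose ≥11.1 mmol/L counted as diabetic. Mice fasted 12 h and randomized by weight and glucose (n = 6). Single oral dose of 30–100 mg/kg in 0.5% methylcellulose given 30 min before an oral glucose load of 1 g/kg. Glucose read by strip to 120 min; AUC0–120 min; mean ± SD.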

[6] = Half life in Sprague-Dawley rat at 1 mg/kg, iv; format: ADME, organism-based; set-up: dose 1 mg/kg, route intravenous; conditions: in vivo; method in brief: as §2
[7] = AUC (0 to 8 hrs) in Sprague-Dawley rat at 1 mg/kg, po; format: ADME, organism-based; set-up: time < 8 hr, dose 1 mg/kg, route oral; conditions: plasma; method in brief: as §2
[8] = Half life in Sprague-Dawley rat at 1 mg/kg, po; format: ADME, organism-based; set-up: dose 1 mg/kg, route oral; conditions: in vivo; method in brief: as §2
[9] = Oral bioavailability in Sprague-Dawley rat at 1 mg/kg; format: ADME, organism-based; conditions: in vivo; method in brief: as §2
[10] = test system: Mus musculus; experiment: Antihyperglycemic effect in type 2 diabetic C57BL/6 mouse assessed as reduction in blood glucose level at 30 to 100 mg/kg, po; format: functional, organism-based; method in brief: as §3
[11] = Cmax in Sprague-Dawley rat at 1 mg/kg, po; format: ADME, organism-based; set-up: dose 1 mg/kg, route oral; conditions: in vivo; method in brief: as §2
[12] = test system: Mus musculus; experiment: Hypoglycemic effect in ICR mouse assessed as reduction in glucose AUC (0 to 120 mins) at 20 mg/kg, po dosed 30 mins before oral glucose challenge by oral glucose tolerance test; format: functional; set-up: scale not given: the % may be the effect or the level left; method in brief: as §1
[13] = Clearance in Sprague-Dawley rat at 1 mg/kg, iv; format: ADME, organism-based; set-up: dose 1 mg/kg, route intravenous; conditions: in vivo; method in brief: as §2
[14] = Volume of distribution in Sprague-Dawley rat at 1 mg/kg, iv; format: ADME, organism-based; set-up: dose 1 mg/kg, route intravenous; conditions: in vivo; method in brief: as §2

T1 sequence (O14842 whole entry): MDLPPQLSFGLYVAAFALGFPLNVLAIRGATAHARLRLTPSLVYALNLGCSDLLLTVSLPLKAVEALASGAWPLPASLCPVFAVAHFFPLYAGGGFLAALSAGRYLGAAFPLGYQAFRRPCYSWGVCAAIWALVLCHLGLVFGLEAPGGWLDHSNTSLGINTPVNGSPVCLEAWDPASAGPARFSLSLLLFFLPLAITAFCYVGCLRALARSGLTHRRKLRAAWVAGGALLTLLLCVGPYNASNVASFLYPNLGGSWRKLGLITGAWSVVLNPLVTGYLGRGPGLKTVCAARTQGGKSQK

Row | Ratio [1] | EC50 [2] [µM] | Compound | Activity [3] | further results
1 | 3.06 |  | Cc1cc(OCCCS(C)(=O)=O)cc(C)c1-c1cccc(COc2ccc(OC(C)(C)C(=O)O)c(F)c2)c1 |  | 
2 | 6.04 | 0.121 | Cc1cc(OCCCS(C)(=O)=O)cc(C)c1-c1cccc(COc2ccc(OCC(=O)O)cc2)c1 | Active | 
3 | 4.04 | 0.389 | Cc1cc(OCCCS(C)(=O)=O)cc(C)c1-c1cccc(COc2ccc(OC(C)C(=O)O)cc2)c1 (configuration not stated) | Active | 
4 | 6.42 | 0.0623 | Cc1cc(OCCCS(C)(=O)=O)cc(C)c1-c1cccc(COc2ccc(OCC(=O)O)c(F)c2)c1 | Active | Tmax [4]: 1 h; Activity [5]: Active; half-life [6]: 4.15 h; AUC(0-t) at 8 h [7]: 5.34 µg·h/mL; half-life [8]: 3.27 h; bioavailability [9]: 63%; Activity [10]: Dose-dependent effect; Cmax [11]: 1.17 µg/mL; Activity [12]: 31%; clearance [13]: 0.11 L/h/kg; Vd [14]: 0.26 L/kg
5 | 3.04 |  | CCC(Oc1ccc(OCc2cccc(-c3c(C)cc(OCCCS(C)(=O)=O)cc3C)c2)cc1)C(=O)O (configuration not stated) |  | 
6 | 3.04 |  | Cc1cc(OCCCS(C)(=O)=O)cc(C)c1-c1cccc(COc2ccc(OC(C)(C)C(=O)O)c(Cl)c2)c1 |  | 
7 | 3.19 |  | CCc1cc(OCc2cccc(-c3c(C)cc(OCCCS(C)(=O)=O)cc3C)c2)ccc1OCC(=O)O |  | 
8 | 1.81 |  | COc1cc(OCc2cccc(-c3c(C)cc(OCCCS(C)(=O)=O)cc3C)c2)ccc1OC(C)(C)C(=O)O |  | 
9 | 1.6 |  | Cc1cc(OCc2cccc(-c3c(C)cc(OCCCS(C)(=O)=O)cc3C)c2)cc(C)c1OC(C)(C)C(=O)O |  | 
10 |  |  | Cc1cc(OCCCS(C)(=O)=O)cc(C)c1-c1cccc(COc2ccc3c(c2)OC[C@H]3CC(=O)O)c1 | Active | Activity [12]: 29.3%
11 | 1.48 |  | CCc1cc(OCc2cccc(-c3c(C)cc(OCCCS(C)(=O)=O)cc3C)c2)ccc1OC(C)(C)C(=O)O |  | 
12 | 2.45 |  | Cc1cc(OCCCS(C)(=O)=O)cc(C)c1-c1cccc(COc2ccc(OC(C)(C)C(=O)O)cc2)c1 |  | 
13 | 6.18 | 0.0926 | Cc1cc(OCCCS(C)(=O)=O)cc(C)c1-c1cccc(COc2ccc(OCC(=O)O)c(Cl)c2)c1 | Active | 
14 | 2.02 |  | COc1cc(OCc2cccc(-c3c(C)cc(OCCCS(C)(=O)=O)cc3C)c2)ccc1OCC(=O)O |  | 
15 | 5.64 | 0.153 | Cc1cc(OCc2cccc(-c3c(C)cc(OCCCS(C)(=O)=O)cc3C)c2)ccc1OCC(=O)O | Active | 
